Reference: ChEMBL document CHEMBL1154098, “Synthesis, characterization and in vitro antimicrobial activity of novel 2-thioxo-4-thiazolidinones and 4,4'-bis(2-thioxo-4-thiazolidinone-3-yl)diphenylsulfones” (2009)

What was measured:
Aspergillus ochraceus [1] = assay: Antifungal activity against Aspergillus ochraceus Wilhelm AUCC 230 at 1 mg/mL after 48 hrs by agar diffusion assay; assay type: functional; conditions: Wilhelm AUCC 230, 48 h, read-out: DIZ
Method in brief: (§1)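 Fungi were grown on Czapek's–Dox agar and assayed by agar diffusion. Test solution was 1 mg mL-1 in DMF, with DMF as negative control. After 48 h incubation, the inhibition zone diameter was measured in mm.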

Bacillus cereus [2] = assay: Antibacterial activity against Bacillus cereus ATCC 14579 after 24 hrs by agar diffusion assay; assay type: functional; conditions: ATCC 14579, 24 h
Proteus mirabilis [3] = assay: Antibacterial activity against Proteus mirabilis NCT 289 at 1 mg/mL […] by agar diffusion assay; assay type: functional; conditions: read-out: DIZ
Serratia marcescens [4] = assay: Antibacterial activity against Serratia marcescens IMRU 70 at 1 mg/mL […] by agar diffusion assay; assay type: functional; conditions: read-out: DIZ
Staphylococcus aureus [5] = assay: Antibacterial activity against Staphylococcus aureus NCTC 7447 at 1 mg/mL […] by agar diffusion assay; assay type: functional; conditions: read-out: DIZ
Penicillium chrysogenum [6] = assay: Antifungal activity against Penicillium chrysogenum Thom AUCC 530 at 1 mg/mL after 48 hrs by agar diffusion assay; assay type: functional; conditions: Thom AUCC 530, 48 h, read-out: DIZ; method in brief: as §1
Bacillus cereus [7] = assay: Antibacterial activity against Bacillus cereus ATCC 14579 at 1 mg/mL […] by agar diffusion assay; assay type: functional; conditions: read-out: DIZ
Penicillium chrysogenum [8] = assay: Antifungal activity against Penicillium chrysogenum Thom AUCC 530 at 30 ug/mL after 48 hrs by agar diffusion assay; assay type: functional, organism-based
Method in brief: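 Agar-diffusion assay on Czapek's–Dox agar inoculated with the fungal culture. Test solutions were 1 mg mL-1 in DMF, with DMF as the negative control and Mycostatine (30 µg mL-1) as the reference drug. Plates were incubated for 48 h, and the inhibition zone diameter was measured in mm.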

Aspergillus ochraceus [9] = assay: Antifungal activity against Aspergillus ochraceus Wilhelm AUCC 230 at 30 ug/mL after 48 hrs by agar diffusion assay; assay type: functional, organism-based
Penicillium chrysogenum [10] = assay: Antifungal activity against Penicillium chrysogenum Thom AUCC 530 after 48 hrs by agar diffusion assay; assay type: functional; conditions: Thom AUCC 530, 48 h
Proteus mirabilis [11] = assay: Antibacterial activity against Proteus mirabilis NCT 289 at 25 ug/mL […] by agar diffusion assay; assay type: functional; conditions: read-out: DIZ
Staphylococcus aureus [12] = assay: Antibacterial activity against Staphylococcus aureus NCTC 7447 at 25 ug/mL […] by agar diffusion assay; assay type: functional; conditions: read-out: DIZ
Serratia marcescens [13] = assay: Antibacterial activity against Serratia marcescens IMRU 70 at 25 ug/mL […] by agar diffusion assay; assay type: functional; conditions: read-out: DIZ
Aspergillus ochraceus [14] = assay: Antifungal activity against Aspergillus ochraceus Wilhelm AUCC 230 at 25 ug/mL after 24 hrs by agar diffusion assay; assay type: functional; conditions: Wilhelm AUCC 230, 24 h, read-out: DIZ
Bacillus cereus [15] = assay: Antibacterial activity against Bacillus cereus ATCC 14579 at 25 ug/mL […] by agar diffusion assay; assay type: functional; conditions: read-out: DIZ
Penicillium chrysogenum [16] = assay: Antifungal activity against Penicillium chrysogenum Thom AUCC 530 at 25 ug/mL after 24 hrs by agar diffusion assay; assay type: functional; conditions: Thom AUCC 530, 24 h, read-out: DIZ

Row | Molecule | zone of inhibition at 1000 µg/mL (Aspergillus ochraceus [1]) [mm] | MIC (Bacillus cereus [2]) [µg/mL] | zone of inhibition at 1000 µg/mL (Proteus mirabilis [3]) [mm] | zone of inhibition at 1000 µg/mL (Serratia marcescens [4]) [mm] | zone of inhibition at 1000 µg/mL (Staphylococcus aureus [5]) [mm] | zone of inhibition at 1000 µg/mL (Penicillium chrysogenum [6]) [mm] | zone of inhibition at 1000 µg/mL (Bacillus cereus [7]) [mm] | inhibition zone (IZ) (Penicillium chrysogenum [8]) [mm] | inhibition zone (IZ) (Aspergillus ochraceus [9]) [mm] | MIC (Penicillium chrysogenum [10]) [µg/mL] | zone of inhibition at 25 µg/mL (Proteus mirabilis [11]) [mm] | zone of inhibition at 25 µg/mL (Staphylococcus aureus [12]) [mm] | zone of inhibition at 25 µg/mL (Serratia marcescens [13]) [mm] | zone of inhibition at 25 µg/mL (Aspergillus ochraceus [14]) [mm] | zone of inhibition at 25 µg/mL (Bacillus cereus [15]) [mm] | zone of inhibition at 25 µg/mL (Penicillium chrysogenum [16]) [mm]
1 | Cc1ccc(/C=C2/SC(=S)N(c3ccc(S(N)(=O)=O)cc3)C2=O)cc1 | 14 | < 50 | 17 | 18 | 14 | 10 | 34 |  |  |  |  |  |  |  |  | 
2 | CN(C)/C=N/S(=O)(=O)c1ccc(N2C(=O)/C(=C\N(C)C)SC2=S)cc1 | 16 |  | 20 | 12 | 16 | 16 | 15 |  |  |  |  |  |  |  |  | 
3 | NYSTATIN |  |  |  |  |  |  |  | 43 | 40 |  |  |  |  |  |  | 
4 | COc1ccc(/C=C2/SC(=S)N(c3ccc(S(N)(=O)=O)cc3)C2=O)cc1 | 19 |  | 19 | 15 | 27 | 17 | 10 |  |  |  |  |  |  |  |  | 
5 | O=C1CSC(=S)N1c1ccc(S(=O)(=O)c2ccc(N3C(=O)CSC3=S)cc2)cc1 | 26 |  | 24 | 10 | 15 | 12 | 13 |  |  |  |  |  |  |  |  | 
6 | COc1ccc(/C=C2\SC(=S)N(c3ccc(S(=O)(=O)c4ccc(N5C(=O)/C(=C/c6ccc(OC)cc6)SC5=S)cc4)cc3)C2=O)cc1 | 11 |  | 25 | 13 | 17 | 11 | 16 |  |  |  |  |  |  |  |  | 
7 | CCO/C=C1/SC(=S)N(c2ccc(S(N)(=O)=O)cc2)C1=O | 12 |  | 23 | 23 | 25 | 18 | 12 |  |  |  |  |  |  |  |  | 
8 | O=C1CSC(=S)N1c1ccc(S(=O)(=O)Nc2ncccn2)cc1 | 15 |  | 19 | 22 | 18 | 35 | 16 |  |  | < 50 |  |  |  |  |  | 
9 | CC1(C)S[C@@H]2[C@H](NC(=O)[C@H](N)c3ccccc3)C(=O)N2[C@H]1C(=O)O [AMPICILLIN] |  |  |  |  |  |  |  |  |  |  | 40 | 40 | 40 | 10 | 43 | 16
10 | N#CC(C#N)=C1SC(=S)N(c2ccc(S(N)(=O)=O)cc2)C1=O | 14 | < 50 | 18 | 24 | 15 | 14 | 32 |  |  |  |  |  |  |  |  | 
11 | NS(=O)(=O)c1ccc(N2C(=O)/C(=C\c3ccc(/C=C4/SC(=S)N(c5ccc(S(N)(=O)=O)cc5)C4=O)cc3)SC2=S)cc1 | 16 | < 50 | 22 | 19 | 13 | 15 | 33 |  |  |  |  |  |  |  |  | 
12 | NS(=O)(=O)c1ccc(N2C(=O)CSC2=S)cc1 | 18 |  | 24 | 20 | 28 | 16 | 13 |  |  |  |  |  |  |  |  | 
